Test results: ChEMBL document CHEMBL1121728, “Synthesis and antitumor activity of an acyclonucleoside derivative of 5-fluorouracil” (1981)

What was measured:
P388 [1] = assay: Compound was evaluated for the 7-day percent change in weight of mice infected with P388 leukemia at a dose of 50 […] in q.d. 1-4 schedule; type: functional, Mus musculus
Procedure, shortened: (§1)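 Male B6D2F₁J mice in groups of five received 10⁶ P388 cells ip on day 0. Compound was then given ip in water on the stated schedule. Body weights were taken on days 1 and 7, and the change is expressed as a percentage. Survival was also recorded as percent increase in life span.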

P388 [2] = assay: 7-day weight change in mice infected with P388 leukemia at a dose of 60 […] in q.d. 1-9 schedule
P388 [3] = assay: Compound was evaluated for the 7-day percent change in weight of mice infected with P388 leukemia at a dose of 100 […] in q.d. 1-4 schedule; type: functional, Mus musculus; procedure, shortened: as §1
P388 [4] = assay: Compound was evaluated for the 7-day percent change in weight of mice infected with P388 leukemia at a dose of 200 […] in q.d. 1-4 schedule; type: functional, Mus musculus; procedure, shortened: as §1
P388 [5] = assay: Compound was evaluated for the median survival time of mice infected with P388 leukemia at a dose of 100 […] in b.i.d. x 4 schedule; type: functional, Mus musculus
Procedure, shortened: (§2)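 Male B6D2F1J mice, five per group, received 10^6 P388 leukemia cells ip on day 0. Treatment was ip in water on q.d. 1-4, b.i.d. × 4 or q.d. 1-9 schedules. Survival was recorded, and increase in life span (ILS) was calculated relative to untreated controls. Toxicity was judged by weight loss.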

P388 [6] = assay: Compound was evaluated for the median survival time of mice infected with P388 leukemia at a dose of 240 […] in q.d. 1-9 schedule; type: functional, Mus musculus; procedure, shortened: as §2
P388 [7] = assay: Compound was evaluated for the median survival time of mice infected with P388 leukemia at a dose of 100 […] in q.d. 1-4 schedule; type: functional, Mus musculus; procedure, shortened: as §2
P388 [8] = assay: Compound was evaluated for the 7-day percent change in weight of mice infected with P388 leukemia at a dose of 200 […] in b.i.d. x 4 schedule; type: functional, Mus musculus; procedure, shortened: as §1
P388 [9] = assay: Compound was evaluated for the 7-day percent change in weight of mice infected with P388 leukemia at a dose of 240 […] in q.d. 1-9 schedule; type: functional, Mus musculus; procedure, shortened: as §1
P388 [10] = assay: Compound was evaluated for the median survival time of mice infected with P388 leukemia at a dose of 400 […] in b.i.d. x 4 schedule; type: functional, Mus musculus; procedure, shortened: as §2
P388 [11] = assay: Compound was evaluated for the median survival time of mice infected with P388 leukemia at a dose of 60 […] in q.d. 1-9 schedule; type: functional, Mus musculus; procedure, shortened: as §2
P388 [12] = assay: Compound was evaluated for the median survival time of mice infected with P388 leukemia at a dose of 50 […] in q.d. 1-4 schedule; type: functional, Mus musculus; procedure, shortened: as §2
P388 [13] = assay: Compound was evaluated for the 7-day percent change in weight of mice infected with P388 leukemia at a dose of 400 […] in b.i.d. x 4 schedule; type: functional, Mus musculus; procedure, shortened: as §1
P388 [14] = assay: Compound was evaluated for the median survival time of mice infected with P388 leukemia at a dose of 50 […] in b.i.d. x 4 schedule; type: functional, Mus musculus; procedure, shortened: as §2
P388 [15] = assay: Percent increase in survival of P388 leukemic mice at a compound dose 400 mg/kg (b.i.d. x 4) or 240 mg/kg (q.d. 1-9) was given intraperitoneally in water; type: functional, Mus musculus; procedure, shortened: as §2
P388 [16] = assay: Compound was evaluated for the median survival time of mice infected with P388 leukemia at a dose of 200 […] in b.i.d. x 4 schedule; type: functional, Mus musculus; procedure, shortened: as §2
P388 [17] = assay: Compound was evaluated for the median survival time of mice infected with P388 leukemia at a dose of 200 […] in q.d. 1-4 schedule; type: functional, Mus musculus; procedure, shortened: as §2
P388 [18] = assay: Compound was evaluated for the median survival time of mice infected with P388 leukemia at a dose of 120 […] in q.d. 1-9 schedule; type: functional, Mus musculus; procedure, shortened: as §2
L1210 [19] = assay: Inhibition against L1210 mouse leukemia cells; type: functional; details: read-out: ID50 (the source's name)
Procedure, shortened: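 Growth inhibition of L1210 mouse leukemia cells in culture, reported as ID50 (molar concentration).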

P388 [20] = assay: Compound was evaluated for the 7-day percent change in weight of mice infected with P388 leukemia at a dose of 120 […] in q.d. 1-9 schedule; type: functional, Mus musculus; procedure, shortened: as §1
P388 [21] = assay: Compound was evaluated for the 7-day percent change in weight of mice infected with P388 leukemia at a dose of 100 […] in b.i.d. x 4 schedule; type: functional, Mus musculus; procedure, shortened: as §1
P388 [22] = assay: Compound was evaluated for the 7-day percent change in weight of mice infected with P388 leukemia at a dose of 50 […] in b.i.d. x 4 schedule; type: functional, Mus musculus; procedure, shortened: as §1
L1210 [23] = assay: Inhibition against L1210 mouse leukemia cells; No effect; type: functional; details: read-out: ID50 (the source's name)
L1210 [24] = assay: Inhibition against L1210 mouse leukemia cells; Inactive; type: functional; details: read-out: ID50 (the source's name)
P388 [25] = assay: Compound was evaluated for the median survival time of mice infected with P388 leukemia at a dose of 20 […] in b.i.d. x 4 schedule; type: functional, Mus musculus; procedure, shortened: as §2
P388 [26] = assay: Compound was evaluated for the median survival time of mice infected with P388 leukemia at a dose of 40 […] in b.i.d. x 4 schedule; type: functional, Mus musculus
P388 [27] = assay: Compound was evaluated for the 7-day percent change in weight of mice infected with P388 leukemia at a dose of 40 […] in q.d. 1-4 schedule; type: functional, Mus musculus
Procedure, shortened: (§3)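 Groups of five male B6D2F1J mice were inoculated ip with 10^6 P388 cells on day 0. Drugs were given ip in water on q.d. 1-4, b.i.d. × 4 or q.d. 1-9 schedules. Animals were weighed on days 1 and 7, and weight change was expressed as a percentage.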

P388 [28] = assay: Compound was evaluated for the median survival time of mice infected with P388 leukemia at a dose of 40 […] in q.d. 1-4 schedule; type: functional, Mus musculus; procedure, shortened: as §2
P388 [29] = assay: Compound was evaluated for the 7-day percent change in weight of mice infected with P388 leukemia at a dose of 20 […] in q.d. 1-4 schedule; type: functional, Mus musculus; procedure, shortened: as §3
P388 [30] = assay: Compound was evaluated for the median survival time of mice infected with P388 leukemia at a dose of 20 […] in q.d. 1-4 schedule; type: functional, Mus musculus; procedure, shortened: as §2
P388 [31] = assay: Compound was evaluated for the 7-day percent change in weight of mice infected with P388 leukemia at a dose of 40 […] in b.i.d. x 4 schedule; type: functional, Mus musculus; procedure, shortened: as §3
P388 [32] = assay: Compound was evaluated for the 7-day percent change in weight of mice infected with P388 leukemia at a dose of 40 […] in q.d. 1-9 schedule; type: functional, Mus musculus; procedure, shortened: as §3
P388 [33] = assay: Compound was evaluated for the 7-day percent change in weight of mice infected with P388 leukemia at a dose of 20 […] in b.i.d. x 4 schedule; type: functional, Mus musculus; procedure, shortened: as §3
P388 [34] = assay: Percent increase in life span against mice infected with P388 leukemia at a dose of 20 […] in q.d. 1-9 schedule; type: functional, Mus musculus; procedure, shortened: as §2
P388 [35] = assay: Compound was evaluated for the median survival time of mice infected with P388 leukemia at a dose of 40 […] in q.d. 1-9 schedule; type: functional, Mus musculus; procedure, shortened: as §2
P388 [36] = assay: Compound was evaluated for the median survival time of mice infected with P388 leukemia at a dose of 20 […] in q.d. 1-9 schedule; type: functional, Mus musculus; procedure, shortened: as §2

## O=c1[nH]c(=O)n(COCCO)cc1F
P388 [1]
  Weight change: 7%
P388 [2]
  7-day weight change: 8%
P388 [3]
  Weight change: 6%
P388 [4]
  Weight change: 6%
P388 [5]
  Median survival: 17 days
P388 [6]
  Median survival: 21 days
P388 [7]
  Median survival: 15 days
P388 [8]
  Weight change: 4%
P388 [9]
  Weight change: 0%
P388 [10]
  Median survival: 21 days
P388 [11]
  Median survival: 16 days
P388 [12]
  Median survival: 14 days
P388 [13]
  Weight change: 0%
P388 [14]
  Median survival: 16 days
P388 [15]
  Increase: 75%
P388 [16]
  Median survival: 20 days
P388 [17]
  Median survival: 17 days
P388 [18]
  Median survival: 18 days
L1210 [19]
  IC50: 17 µM
P388 [20]
  Weight change: 0%
P388 [21]
  Weight change: 4%
P388 [22]
  Weight change: 5%

## O=c1[nH]c(=O)n(COCCO)cc1I
L1210 [23]
  IC50: 1000 µM

## Nc1nc(=O)n(COCCO)cc1F
L1210 [24]
  IC50: 100 µM

## O=c1[nH]c(=O)n(COCCO)cc1Br
L1210 [23]
  IC50: 1000 µM

## O=c1[nH]cc(F)c(=O)[nH]1 [FLUOROURACIL]
P388 [25]
  Median survival: 19 days
P388 [26]
  Median survival: 12 days
P388 [27]
  Weight change: -29%
P388 [28]
  Median survival: 10 days
P388 [29]
  Weight change: -5%
P388 [30]
  Median survival: 23 days
P388 [31]
  Weight change: -12%
P388 [32]
  Weight change: -23%
P388 [33]
  Weight change: 9%
P388 [34]
  Weight change: -2%
L1210 [19]
  IC50: 1 µM
P388 [35]
  Median survival: 12 days
P388 [36]
  Median survival: 21 days
